The source made the active and inactive calls. The calls are words filed in the database; no cut-off is given here.
Tests used:
HCT-116 [1] = assay: Induction of morphological changes in human HCT-116 cells assessed as alteration in intercellular adhesion at 0.5 uM incubated for 48 hrs by scanning electron microscopic analysis; assay type: functional, cell-based
Procedure, shortened: (§1)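 HCT116 on coverslips, treated 48 h at 0.5 µM. Coverslips rinsed in PBS pH 7.4, fixed in 4% glutaraldehyde for 30 min at 4 °C, then imaged by scanning electron microscopy at 5000X and 20000X.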

MCF7 = assay: Cytotoxicity against human MCF7 cells assessed as inhibition of cell proliferation incubated for 48 hrs by MTT assay; assay type: functional, cell-based; settings: MCF7, 48 h
Procedure, shortened: (§2)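 Cells kept in DMEM with 10% heat-inactivated FBS, penicillin/streptomycin, 37 °C, 5% CO2. Plated at 5×10^3 cells/well and left 24 h, then exposed 48 h to 80, 20, 5, 1.25, 0.31 and 0.078 µM (diluted from 5 mM DMSO stocks). MTT added for 2 h at 37 °C, formazan dissolved in DMSO, A570 read. Blank subtracted, viability taken relative to untreated cells. IC50 from a sigmoidal fit of % inhibition vs log concentration. Three experiments, each in triplicate.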

HCT-116 [2] = assay: Inhibition of epithelial mesenchymal transition in human HCT-116 cells assessed as effect on E-cadherin protein expression at 0.5 uM incubated for 48 hrs by Western blot analysis; assay type: functional, cell-based
HCT-116 [3] = assay: Induction of morphological changes in human HCT-116 cells assessed as appearance of long and thin filopodia at 0.5 uM incubated for 48 hrs by scanning electron microscopic analysis; assay type: functional, cell-based; procedure, shortened: as §1
HCT-116 [4] = assay: Induction of apoptosis in human HCT-116 cells assessed as nuclear fragmentation at 0.5 uM incubated for 48 hrs by Hoechst 33342 staining based analysis; assay type: functional, cell-based
Procedure, shortened: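 HCT116 on coverslips at 5×10^4 cells/well, treated 48 h at 0.5 µM after 24 h attachment. PBS-washed, stained 10 min with Hoechst 33342 (final 1 µg/ml). Nuclei inspected at once by fluorescence microscopy at 640X for chromatin condensation and nuclear fragmentation.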

HCT-116 [5] = assay: Induction of morphological changes in human HCT-116 cells assessed as intensive membrane ruffling and blebbing at 0.5 uM incubated for 48 hrs by scanning electron microscopic analysis; assay type: functional, cell-based; procedure, shortened: as §1
HCT-116 [6] = assay: Upregulation of cofilin protein expression in human HCT-116 cells at 0.5 uM incubated for 48 hrs by Western blot analysis; assay type: functional, cell-based
HCT-116 [7] = assay: Induction of morphological changes in human HCT-116 cells assessed as appearance of flattened cells at 0.5 uM incubated for 48 hrs by inverted phase-contrast microscopic analysis; assay type: functional, cell-based
HCT-116 [8] = assay: Induction of morphological changes in human HCT-116 cells assessed as appearance of flattened cells at 0.5 uM incubated for 48 hrs by scanning electron microscopic analysis; assay type: functional, cell-based; procedure, shortened: as §1
HCT-116 [9] = assay: Induction of cell death in human HCT-116 cells assessed as appearance of neutral pH vacuoles originated from engulfment of extracellular fluid at 0.5 uM incubated for 48 hrs by acridine orange and ethidium bromide staining based fluorescence microscopic analysis; assay type: functional
Procedure, shortened: (§3)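 HCT116 on coverslips (5×10^4 cells/well), 24 h attachment, then exposed 48 h to 0.5 µM. PBS-washed and stained a few minutes with a 1:1 mix of acridine orange (100 µg/mL) and ethidium bromide (100 µg/mL). Viewed at once by fluorescence microscopy at 640X, scoring green vs orange nuclei and punctate cytoplasmic staining.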

HCT-116 [10] = assay: Induction of morphological changes in human HCT-116 cells assessed as appearance of filamentous protrusions at 0.5 uM incubated for 48 hrs by inverted phase-contrast microscopic analysis; assay type: functional, cell-based
HCT-116 [11] = assay: Induction of cell death in human HCT-116 cells assessed as appearance of acidic vesicular organelles by measuring bright punctate dots in cytoplasm at 0.5 uM incubated for 48 hrs by acridine orange and ethidium bromide staining based fluorescence microscopic analysis; assay type: functional; procedure, shortened: as §3
HCT-116 [12] = assay: Induction of intracellular ROS generation in human HCT-116 cells at IC50 by DCFH-DA staining based analysis; assay type: functional, cell-based; settings: time 24-48 hrs, TDE = time-dependent effect
Procedure, shortened: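 HCT116 plated at 5×10^3 cells/well, grown overnight, then exposed 24 h or 48 h at the IC50 concentration. Loaded with 10 µM DCFH-DA for 30 min at 37 °C, medium swapped for PBS. Fluorescence read at ex 488/em 525 nm, normalized to cell number from a parallel MTT assay and to untreated cells. Triplicate, mean ±SD, Student's t-test.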

[13] = Cytotoxicity against hTERT-RPE1 cells assessed as inhibition of cell proliferation incubated for 48 hrs by MTT assay; assay type: toxicity, cell-based, TERT-RPE1; settings: human; procedure, shortened: as §2
HCT-116 [14] = assay: Induction of morphological changes in human HCT-116 cells assessed as leakage and perforation of cell membranes at 0.5 uM incubated for 48 hrs by scanning electron microscopic analysis; assay type: functional, cell-based; procedure, shortened: as §1
TERT-RPE1 = assay: Induction of morphological changes in hTERT-RPE1 cells at 5 uM incubated for 48 hrs by inverted phase-contrast microscopic analysis; assay type: toxicity, cell-based; settings: human, tert-rpe1, 48 h
HCT-116 [15] = assay: Induction of autophagy in human HCT-116 cells assessed as upregulation of Beclin-1 protein expression at 0.5 uM incubated for 48 hrs by Western blot analysis; assay type: functional, cell-based
HCT-116 [16] = assay: Induction of autophagy in human HCT-116 cells assessed as upregulation of Atg-7 protein expression at 0.5 uM incubated for 48 hrs by Western blot analysis; assay type: functional, cell-based
HCT-116 [17] = assay: Induction of autophagy in human HCT-116 cells assessed as effect on Beclin-1 protein expression at 0.5 uM incubated for 48 hrs by Western blot analysis; assay type: functional, cell-based
HCT-116 [18] = assay: Induction of autophagy in human HCT-116 cells assessed as downregulation of LC3B-I expression at 0.5 uM incubated for 48 hrs by Western blot analysis; assay type: functional, cell-based
HCT-116 [19] = assay: Induction of autophagy in human HCT-116 cells assessed as upregulation of LC3-II expression at 0.5 uM incubated for 48 hrs by Western blot analysis; assay type: functional, cell-based

## O=C(c1cc(Br)cc(Br)c1O)c1[nH]c(Br)c(Br)c1Br
HCT-116 [1]
  Activity: Active
MCF7
  IC50: 1.2 µM
HCT-116 [2]
  inhibition: inactive
HCT-116 [3]
  Activity: Active
HCT-116 [4]
  Activity: inactive
HCT-116 [5]
  Activity: Active
HCT-116 [6]
  Activity: Active
HCT-116 [7]
  Activity: Active
HCT-116 [8]
  Activity: Active
HCT-116 [9]
  Activity: Active
HCT-116 [10]
  Activity: Active
HCT-116 [11]
  Activity: Active
HCT-116 [12]
  Activity: Tde
[13]
  IC50 at 48 h: 57.7 µM
HCT-116 [14]
  Activity: Active
TERT-RPE1
  Activity: Non-Toxic
HCT-116 [15]
  Activity: Active
HCT-116 [16]
  Activity: Active

## O=C(c1cc(Br)ccc1O)c1[nH]c(Br)c(Br)c1Br
HCT-116 [1]
  Activity: Active
MCF7
  IC50: 0.61 µM
HCT-116 [2]
  inhibition: inactive
HCT-116 [3]
  Activity: Active
HCT-116 [4]
  Activity: inactive
HCT-116 [5]
  Activity: Active
HCT-116 [6]
  Activity: Active
HCT-116 [17]
  Activity: Active
HCT-116 [7]
  Activity: Active
HCT-116 [8]
  Activity: Active
HCT-116 [9]
  Activity: Active
HCT-116 [10]
  Activity: Active
HCT-116 [11]
  Activity: Active
HCT-116 [12]
  Activity: Tde
[13]
  IC50 at 48 h: 62.8 µM
HCT-116 [14]
  Activity: Active
TERT-RPE1
  Activity: Non-Toxic

## O=C(c1cc(Br)ccc1O)c1[nH]c(Br)c(Cl)c1Br
HCT-116 [1]
  Activity: Active
MCF7
  IC50: 0.73 µM
HCT-116 [2]
  inhibition: inactive
HCT-116 [3]
  Activity: Active
HCT-116 [4]
  Activity: inactive
HCT-116 [5]
  Activity: Active
HCT-116 [6]
  Activity: Active
HCT-116 [17]
  Activity: Active
HCT-116 [7]
  Activity: Active
HCT-116 [8]
  Activity: Active
HCT-116 [9]
  Activity: Active
HCT-116 [10]
  Activity: Active
HCT-116 [11]
  Activity: Active
HCT-116 [12]
  Activity: Tde
[13]
  IC50 at 48 h: 86.6 µM
HCT-116 [14]
  Activity: Active
TERT-RPE1
  Activity: Non-Toxic

## O=C(c1cc(Br)ccc1O)c1[nH]c(Cl)c(Cl)c1Br
HCT-116 [1]
  Activity: Active
MCF7
  IC50: 1.21 µM
HCT-116 [2]
  inhibition: inactive
HCT-116 [3]
  Activity: Active
HCT-116 [18]
  Activity: Active
HCT-116 [4]
  Activity: inactive
HCT-116 [5]
  Activity: Active
HCT-116 [6]
  Activity: Active
HCT-116 [17]
  Activity: Active
HCT-116 [7]
  Activity: Active
HCT-116 [8]
  Activity: Active
HCT-116 [9]
  Activity: Active
HCT-116 [10]
  Activity: Active
HCT-116 [11]
  Activity: Active
HCT-116 [19]
  Activity: Active
HCT-116 [12]
  Activity: Tde
[13]
  IC50 at 48 h: 175 µM
HCT-116 [14]
  Activity: Active
TERT-RPE1
  Activity: Non-Toxic

## O=C(c1cc(Br)ccc1O)c1[nH]c(Cl)c(Br)c1Br
HCT-116 [1]
  Activity: Active
MCF7
  IC50: 0.65 µM
HCT-116 [2]
  inhibition: inactive
HCT-116 [3]
  Activity: Active
HCT-116 [18]
  Activity: Active
HCT-116 [4]
  Activity: inactive
HCT-116 [5]
  Activity: Active
HCT-116 [6]
  Activity: Active
HCT-116 [17]
  Activity: Active
HCT-116 [7]
  Activity: Active
HCT-116 [8]
  Activity: Active
HCT-116 [9]
  Activity: Active
HCT-116 [10]
  Activity: Active
HCT-116 [11]
  Activity: Active
HCT-116 [19]
  Activity: Active
HCT-116 [12]
  Activity: Tde
[13]
  IC50 at 48 h: 61.5 µM
HCT-116 [14]
  Activity: Active
TERT-RPE1
  Activity: Non-Toxic
